How the values were obtained:
[1] = target: Sodium- and chloride-dependent GABA transporter 1 (Mus musculus) (UniProt P31648); assay: Binding affinity to mouse GAT1 expressed in HEK293 cells membranes assessed as remaining [2H10]NO711 binding level at 10 uM using LC-ESI-MS/MS analysis by [2H10]NO711 binding inhibition assay; type: cell membranes
Method in brief: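 Membranes from HEK293 cells stably expressing mGAT1, ~0.1 mg/mL protein, in pH 7.1 phosphate buffer with 1 M NaCl and 1% DMSO final. A single aldehyde (10 μM) and hydrazine 10 (100 μM) were incubated 4 h at 37 °C with the target to form the hydrazone. NO711 marker (20 nM) was then added for 40 min. Bound marker was recovered by filtration, 1 M NaCl washes and MeOH elution, then quantified by LC-ESI-MS/MS against [²H₁₀]NO711 internal standard. Result is % remaining specific binding, n = 4.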

[2] = target: T1, Sodium- and chloride-dependent GABA transporter 1 (Mus musculus, UniProt P31648); assay: Inhibition of [3H]GABA uptake at mouse GAT1 expressed in HEK293 cells after 25 mins by scintillation counting analysis; type: cell-based
[3] = target: T1, Sodium- and chloride-dependent GABA transporter 1; assay: Binding affinity to mouse GAT1 expressed in HEK293 cells membranes using LC-ESI-MS/MS analysis by [2H10]NO711 binding inhibition assay; type: cell membranes
Method in brief: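 Full competition with NO711 marker (20 nM) on mGAT1 HEK293 membranes in pH 7.1 phosphate buffer containing 1 M NaCl. Eight competitor concentrations, triplicate points. Bound marker was quantified by LC-ESI-MS/MS. Specific binding is total minus nonspecific. IC50 came from a one-site nonlinear fit and was converted to Ki by Cheng–Prusoff. pKi is mean ± SEM of at least three experiments.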

SMILES | Activity [1] | further results
O=C(O)C1CCCN(CCN/N=C/c2ccccc2-c2ccc(Cl)cc2)C1 (configuration not stated) | < 5% | IC50 ([2]; read-out: pIC50 (converted)): 973 nM; Ki [3]: 173 nM
Cc1ccc(-c2ccccc2/C=N/NCCN2CCCC(C(=O)O)C2)cc1 (configuration not stated) | 10% | IC50 ([2]; read-out: pIC50 (converted)): 3400 nM; Ki [3]: 473 nM
O=C(O)C1CCCN(CCC/C=C/c2ccccc2-c2ccc(F)cc2F)C1 (configuration not stated) |  | IC50 ([2]; read-out: pIC50 (converted)): 2840 nM; Ki [3]: 592 nM
O=Cc1ccccc1-c1ccc(Cl)cc1Cl | 85% | 
Cc1ccc(-c2ccccc2C=O)c(C)c1 | 81% | 
COc1ccc(-c2ccccc2/C=N/NCCN2CCCC(C(=O)O)C2)cc1 (configuration not stated) | > 10% | 
O=C(O)C1CCCN(CCN/N=C/c2cc(F)ccc2-c2ccccc2Cl)C1 (configuration not stated) | < 5% | IC50 ([2]; read-out: pIC50 (converted)): 1230 nM; Ki [3]: 104 nM
O=C(O)C1CCCN(CCN/N=C/c2cc(F)ccc2-c2ccccc2F)C1 (configuration not stated) | < 5% | IC50 ([2]; read-out: pIC50 (converted)): 1730 nM; Ki [3]: 264 nM
O=C(O)[C@@H]1CCCN(CCO/N=C(\Cc2ccccc2F)c2ccccc2F)C1 |  | IC50 ([2]; read-out: IC50): 80 nM
Cc1ccccc1-c1ccccc1/C=N/NCCN1CCCC(C(=O)O)C1 (configuration not stated) | < 5% | IC50 ([2]; read-out: pIC50 (converted)): 1560 nM; Ki [3]: 216 nM
O=C(O)C1=CCCN(CCON=C(c2ccccc2)c2ccccc2)C1 | < 5% | IC50 ([2]; read-out: IC50): 40 nM; IC50 [3]: ≤ 530 nM
Cc1ccc(-c2ccccc2/C=N/NCCN2CCCC(C(=O)O)C2)c(C)c1 (configuration not stated) | < 5% | IC50 ([2]; read-out: pIC50 (converted)): 836 nM; Ki [3]: 73.3 nM
O=C(O)C1CCCN(CCC/C=C/c2ccccc2-c2ccc(Cl)cc2Cl)C1 (configuration not stated) |  | IC50 ([2]; read-out: pIC50 (converted)): 769 nM; Ki [3]: 117 nM
O=Cc1ccccc1-c1cccc(-c2ccccc2)c1 | 81% | 
COc1ccccc1-c1ccccc1C=O | 79% | 
O=Cc1cc(F)ccc1-c1ccc(Cl)cc1 | 81% | 
O=C(O)C1CCCN(CCN/N=C/c2ccccc2-c2ccccc2F)C1 (configuration not stated) | < 5% | IC50 ([2]; read-out: pIC50 (converted)): 528 nM; Ki [3]: 122 nM
COc1cccc(-c2ccccc2/C=N/NCCN2CCCC(C(=O)O)C2)c1 (configuration not stated) | > 10% | 
O=C(O)C1CCCN(CCN/N=C/c2cc(F)ccc2-c2ccc(Cl)cc2)C1 (configuration not stated) | < 5% | IC50 ([2]; read-out: pIC50 (converted)): 1960 nM; Ki [3]: 234 nM
O=C(O)C1CCCN(CCN/N=C/c2ccccc2-c2cccc(F)c2)C1 (configuration not stated) | 16% | 
O=Cc1ccccc1-c1ccc(Cl)cc1 | 79% | 
Cc1ccc(-c2ccccc2C=O)cc1 | 91% | 
O=Cc1ccccc1-c1cc(F)cc(F)c1 | 81% | 
O=C(O)C1CCCN(CCN/N=C/c2ccccc2-c2cccc(-c3ccccc3)c2)C1 (configuration not stated) | > 10% | 
O=Cc1cc(F)ccc1-c1ccccc1F | 35% | 
O=C(O)C1CCCN(CCN/N=C/c2ccccc2-c2ccc(F)cc2F)C1 (configuration not stated) | < 5% | IC50 ([2]; read-out: pIC50 (converted)): 129 nM; Ki [3]: 35.6 nM
O=Cc1ccccc1-c1c(F)cccc1F | 35% | 

SMILES | Activity [1] | further results
O=C(O)C1CCCN(CCC/C=C/c2ccccc2-c2ccccc2Cl)C1 (configuration not stated) |  | IC50 ([2]; read-out: pIC50 (converted)): 3560 nM; Ki [3]: 834 nM
COc1ccc(F)cc1-c1ccccc1/C=N/NCCN1CCCC(C(=O)O)C1 (configuration not stated) | > 10% | 
O=C(O)[C@@H]1CCCN(CCOCCC(c2ccccc2)c2ccccc2)C1 |  | IC50 ([2]; read-out: IC50): 55 nM
O=C(O)C1CCCN(CCN/N=C/c2ccccc2-c2ccc(F)cc2Cl)C1 (configuration not stated) | < 5% | IC50 ([2]; read-out: pIC50 (converted)): 292 nM; Ki [3]: 14.6 nM
O=Cc1ccccc1-c1cccc(Cl)c1 | 79% | 
O=Cc1ccccc1-c1ccc(F)cc1F | 81% | 
O=Cc1ccccc1-c1ccc(C(F)(F)F)cc1C(F)(F)F | 81% | 
O=C(O)C1=CCCNC1 [GUVACINE] |  | IC50 ([2]; read-out: IC50): 14000 nM
O=C(O)C1CCCN(CCN/N=C/c2ccccc2-c2ccc(F)c(F)c2)C1 (configuration not stated) | < 5% | IC50 ([2]; read-out: pIC50 (converted)): 3320 nM; Ki [3]: 625 nM
O=C(O)C1CCCN(CCN/N=C/c2ccccc2-c2ccc(-c3ccccc3)cc2)C1 (configuration not stated) | > 10% | 
COc1cccc(-c2ccccc2C=O)c1 | 91% | 
O=Cc1c(F)cccc1-c1ccccc1 | 85% | 
O=C(O)C1CCCN(CCC/C=C/c2ccccc2-c2ccc(F)cc2Cl)C1 (configuration not stated) |  | IC50 ([2]; read-out: pIC50 (converted)): 3990 nM; Ki [3]: 313 nM
O=Cc1ccccc1-c1ccccc1F | 82% | 
O=Cc1ccccc1-c1ccccc1Cl | 79% | 
Cc1cccc(-c2ccccc2C=O)c1 | 91% | 
O=Cc1ccccc1-c1c(F)cc(F)cc1F | 35% | IC50 [3]: 10000 nM
COc1ccccc1-c1ccccc1/C=N/NCCN1CCCC(C(=O)O)C1 (configuration not stated) | 19% | 
Cc1ccccc1-c1ccccc1C=O | 81% | 
O=C(O)C1CCCN(CCN/N=C/c2ccccc2-c2ccc(Cl)cc2F)C1 (configuration not stated) | < 5% | IC50 ([2]; read-out: pIC50 (converted)): 126 nM; Ki [3]: 24.7 nM
O=C(O)C1CCCN(CCN/N=C/c2c(F)cccc2-c2ccccc2)C1 (configuration not stated) | > 10% | 
O=Cc1ccccc1-c1cccc(F)c1 | 82% | 
COc1cc(F)ccc1-c1ccccc1C=O | 88% | 
COc1ccc(F)cc1-c1ccccc1C=O | 88% | 
O=Cc1ccccc1-c1ccc(Cl)cc1F | 85% | 
O=C(O)C1CCCN(CCN/N=C/c2ccccc2-c2cccs2)C1 (configuration not stated) | 8.2% | IC50 ([2]; read-out: pIC50 (converted)): 2870 nM; Ki [3]: 590 nM
Cc1ccsc1C(=CCCN1CCC[C@@H](C(=O)O)C1)c1sccc1C [TIAGABINE] |  | IC50 ([2]; read-out: IC50): 70 nM

SMILES | Activity [1] | further results
O=C(O)C1CCCN(CCN/N=C/c2ccccc2-c2ccc(C(F)(F)F)cc2C(F)(F)F)C1 (configuration not stated) | < 5% | IC50 ([2]; read-out: pIC50 (converted)): 2820 nM; Ki [3]: 170 nM
O=Cc1ccccc1-c1cccc(F)c1F | 81% | 
O=Cc1ccccc1-c1cc(F)ccc1F | 81% | 
O=C(O)C1CCCN(CCC/C=C/c2ccccc2-c2ccccc2F)C1 (configuration not stated) |  | IC50 ([2]; read-out: pIC50 (converted)): 3330 nM; Ki [3]: 647 nM
O=C(O)C1CCCN(CCN/N=C/c2ccccc2-c2ccc(F)cc2)C1 (configuration not stated) | < 5% | IC50 ([2]; read-out: pIC50 (converted)): 1790 nM; Ki [3]: 284 nM
O=C(O)C1CCCN(CCN/N=C/c2ccccc2-c2cccc(Cl)c2)C1 (configuration not stated) | > 10% | 
O=C(O)[C@@H]1CCCN(CCOCCc2ccccc2-c2ccccc2)C1 |  | IC50 ([2]; read-out: IC50): 111 nM
O=C(O)C1CCCN(CCN/N=C/c2cccc(-c3ccccc3)c2)C1 (configuration not stated) | > 10% | 
COc1cccc(F)c1-c1ccccc1C=O | 88% | 
O=Cc1ccccc1-c1ccc(-c2ccccc2)cc1 | 81% | 
COc1ccc(-c2ccccc2C=O)cc1 | 91% | 
O=Cc1ccccc1-c1ccc(F)c(F)c1 | 82% | 
O=Cc1ccccc1-c1ccccc1-c1ccccc1 | 81% | 
O=C(O)C1CCCN(CCN/N=C/c2ccccc2-c2cc(F)cc(F)c2)C1 (configuration not stated) | > 10% | 
Cc1cccc(-c2ccccc2/C=N/NCCN2CCCC(C(=O)O)C2)c1 (configuration not stated) | > 10% | 
O=Cc1ccccc1-c1ccc(F)cc1Cl | 81% | 
O=C(O)C1CCCN(CCN/N=C/c2cc(F)ccc2-c2ccccc2)C1 (configuration not stated) | 13% | 
O=C(O)C1CCCN(CCN/N=C/c2ccccc2-c2ccccc2Cl)C1 (configuration not stated) | < 5% | IC50 ([2]; read-out: pIC50 (converted)): 479 nM; Ki [3]: 65.5 nM
O=Cc1cc(F)ccc1-c1ccccc1 | 85% | 
O=C(O)C1CCCN(CCC=C(c2ccccc2)c2ccccc2)C1 (configuration not stated) |  | IC50 ([2]; read-out: IC50): 130 nM
O=Cc1cccc(-c2ccccc2)c1 | 88% | 
COc1cccc(F)c1-c1ccccc1/C=N/NCCN1CCCC(C(=O)O)C1 (configuration not stated) | < 5% | IC50 ([2]; read-out: pIC50 (converted)): 2250 nM; Ki [3]: 443 nM
O=C(O)C1CCCN(CCN/N=C/c2ccccc2-c2ccccc2-c2ccccc2)C1 (configuration not stated) | > 10% | 
O=Cc1ccccc1-c1ccc(F)cc1 | 82% | 
O=C(O)C1CCCN(CCN/N=C/c2ccccc2-c2cc(F)ccc2F)C1 (configuration not stated) | > 10% | 
O=Cc1cc(F)ccc1-c1ccccc1Cl | 35% | 
